The values below come from PMC9064382 (RSC Advances, 2019).

Assay [1] deals with T1, hOATP2B1 (Homo sapiens, UniProt O94956).
T1 sequence (O94956 1-709): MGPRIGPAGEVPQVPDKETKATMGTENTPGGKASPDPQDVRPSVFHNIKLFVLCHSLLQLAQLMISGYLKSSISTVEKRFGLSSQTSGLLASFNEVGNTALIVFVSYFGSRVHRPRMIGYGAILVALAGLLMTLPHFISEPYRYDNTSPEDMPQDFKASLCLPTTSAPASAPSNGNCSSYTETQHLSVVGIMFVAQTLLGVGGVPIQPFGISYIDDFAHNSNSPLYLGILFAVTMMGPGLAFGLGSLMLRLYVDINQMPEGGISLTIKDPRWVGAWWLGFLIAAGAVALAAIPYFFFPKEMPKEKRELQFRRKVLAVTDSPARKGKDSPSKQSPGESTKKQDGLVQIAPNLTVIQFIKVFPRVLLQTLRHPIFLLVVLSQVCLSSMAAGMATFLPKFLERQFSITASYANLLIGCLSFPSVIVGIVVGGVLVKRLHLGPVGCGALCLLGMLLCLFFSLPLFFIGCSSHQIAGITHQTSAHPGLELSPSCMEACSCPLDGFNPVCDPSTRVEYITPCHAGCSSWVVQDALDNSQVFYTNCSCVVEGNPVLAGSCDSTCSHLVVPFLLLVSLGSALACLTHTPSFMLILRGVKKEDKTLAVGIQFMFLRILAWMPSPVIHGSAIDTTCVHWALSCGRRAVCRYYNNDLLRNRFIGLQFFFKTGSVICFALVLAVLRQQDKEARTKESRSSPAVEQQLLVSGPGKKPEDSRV
The assay is classed as in vitro ADME. In short, it runs like this: (§1)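 Transfected and mock cells were incubated 2 min at 37 °C with 200 nmol L−1 3H-ES plus test compound. The screen used a single 100 μmol L−1 concentration with reference inhibitors as positive controls, giving an inhibition rate (n = 3, mean ± sd). […] DMSO was <0.2%. Cells were stopped with cold DPBS, rinsed three times, lysed in 0.1 mol L−1 NaOH and counted by scintillation (dpm).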

In assay [2] the target is T2, hOAT3 (Homo sapiens, UniProt Q8TCC7).
T2 sequence (Q8TCC7 1-542): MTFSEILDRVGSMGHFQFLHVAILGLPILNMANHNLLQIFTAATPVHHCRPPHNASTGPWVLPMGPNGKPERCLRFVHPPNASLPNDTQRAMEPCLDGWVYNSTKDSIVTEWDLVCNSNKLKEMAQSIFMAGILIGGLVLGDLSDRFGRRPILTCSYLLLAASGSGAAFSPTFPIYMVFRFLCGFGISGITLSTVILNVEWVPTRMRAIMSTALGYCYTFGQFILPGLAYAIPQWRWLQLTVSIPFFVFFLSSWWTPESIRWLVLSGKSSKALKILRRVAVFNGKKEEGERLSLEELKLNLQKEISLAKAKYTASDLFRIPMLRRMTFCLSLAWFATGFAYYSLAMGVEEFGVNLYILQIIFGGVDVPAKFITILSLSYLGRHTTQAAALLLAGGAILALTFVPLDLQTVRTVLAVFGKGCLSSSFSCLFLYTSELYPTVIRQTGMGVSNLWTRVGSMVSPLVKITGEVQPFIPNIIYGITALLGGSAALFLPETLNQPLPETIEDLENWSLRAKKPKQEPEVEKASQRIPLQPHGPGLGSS
Description: Inhibition of 3H-ES uptake in hOAT3-transfected cells by liquorice ingredients. As to conditions: read-out: IC50 on hOAT3; 3H-ES probe, 2 min. The assay is classed as in vitro ADME. The essentials: as §1

As usually defined, the IC50 is the concentration needed to halve the response being measured.

On to `C=CC(C)(C)c1cc(/C=C/C(=O)c2ccc(O)cc2)c(OC)cc1O` [licochalcone A], for which the IC50 in assay [1] (read-out: IC50 on hOATP2B1, 3H-ES probe, 2 min) was 1090 nM; in assay [2], 3600 nM. Besides, the “inhibition of hOATP2B1” value in assay [1] (screening at 100 μm) is on record as “strong inhibitors”.
